From ChEMBL document CHEMBL3608288, “Novel Chalcone-Thiazole Hybrids as Potent Inhibitors of Drug Resistant Staphylococcus aureus” (ACS Med Chem Lett, 2015)
Converted amounts (≈) assume the structure as drawn. The source made the active and inactive calls. The rule behind the calls is not given here.

Key:
Escherichia coli = test: Antibacterial activity against Escherichia coli ATCC 9637 after 16 hrs by microtiter broth dilution method; format: functional; conditions: W
Pseudomonas aeruginosa = test: Antibacterial activity against Pseudomonas aeruginosa ATCC BAA-427 after 16 hrs by microtiter broth dilution method; format: functional; conditions: ATCC BAA-427, 16 h
Staphylococcus aureus [1] = test: Antibacterial activity against Staphylococcus aureus ATCC 25923 after 16 hrs by microtiter broth dilution method; format: functional; conditions: ATCC 25923, 16 h
Staphylococcus aureus [2] = test: Antibacterial activity against methicillin-resistant Staphylococcus aureus ATCC 700699 after 16 hrs by microtiter broth dilution method; format: functional; conditions: ATCC 700699, 16 h
Staphylococcus aureus [3] = test: Antibacterial activity against […] Staphylococcus aureus ATCC 29213 after 16 hrs by microtiter broth dilution method; format: functional; conditions: ATCC 29213, 16 h
Staphylococcus aureus [4] = test: Antibacterial activity against methicillin/gentamicin-resistant Staphylococcus aureus ATCC 33592 after 16 hrs by microtiter broth dilution method; format: functional; conditions: ATCC 33592, 16 h
Klebsiella pneumoniae = test: Antibacterial activity against Klebsiella pneumoniae ATCC 27736 after 16 hrs by microtiter broth dilution method; format: functional; conditions: ATCC 27736, 16 h
Candida albicans = test: Antifungal activity against Candida albicans after 16 hrs by microtiter broth dilution method; format: functional
Cryptococcus neoformans = test: Antifungal activity against Cryptococcus neoformans after 16 hrs by microtiter broth dilution method; format: functional
Sporothrix schenckii = test: Antifungal activity against Sporothrix schenckii after 16 hrs by microtiter broth dilution method; format: functional
[5] = tested on: Trichophyton mentagrophytes; test: Antifungal activity against Trichophyton mentagrophytes after 16 hrs by microtiter broth dilution method; format: functional
Aspergillus fumigatus = test: Antifungal activity against Aspergillus fumigatus after 16 hrs by microtiter broth dilution method; format: functional
Candida parapsilosis = test: Antifungal activity against Candida parapsilosis ATCC 22019 after 16 hrs by microtiter broth dilution method; format: functional; conditions: Lodderomyces parapsilosis, ATCC 22019, 16 h
[6] = Hemolytic activity in human RBC at 100 ug/ml after 1 hr; conditions: erythrocyte
L929 [7] = test: Cytotoxicity against mouse L929 cells assessed as cell viability at <= MIC by MTT assay; format: cell-based
Procedure, shortened: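 Mouse fibroblast L929 cells were exposed to the compound. Viability was read by MTT conversion to blue formazan, measured at 550 nm.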

L929 [8] = test: Cytotoxicity against mouse L929 cells assessed as induction of morphological changes at 1 x MIC after 24 hrs by Giemsa staining-based phase contrast microscopic analysis; format: cell-based; conditions: l929, 24 h
Procedure, shortened: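 L929 fibroblasts were incubated with the compound for 24 h, then Giemsa-stained. Morphology was compared with untreated control cells under phase contrast microscopy for appearance, transparency and attachment to the well surface.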

Staphylococcus aureus [9] = test: Antibacterial activity against […] Staphylococcus aureus ATCC 29213 assessed as reduction in log10CFU at 1x MIC and 10x MIC measured at 24 hrs relative to control; format: functional
Procedure, shortened: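 Aliquots were taken at regular time points and plated for CFU counts. Reduction in log10 CFU was taken against a no-drug control.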

Row | SMILES | MIC (Escherichia coli) | MIC (Pseudomonas aeruginosa) | MIC (Staphylococcus aureus [1]) | MIC (Staphylococcus aureus [2]) | MIC (Staphylococcus aureus [3]) | MIC (Staphylococcus aureus [4]) | MIC (Klebsiella pneumoniae) | MIC (Candida albicans) | MIC (Cryptococcus neoformans) | MIC (Sporothrix schenckii) | MIC [5] | MIC (Aspergillus fumigatus) | MIC (Candida parapsilosis) | Activity [6] | Activity (L929 [7]) | Activity (L929 [8]) | Activity (Staphylococcus aureus [9])
1 | COc1ccc(-c2csc(/N=C/c3cc(/C=C/C(=O)c4ccc(C)cc4)cc(C(C)(C)C)c3O)n2)cc1 | > 97.9 µM | > 97.9 µM | 12.2 µM (≈ 6.23 µg/mL) | 12.2 µM (≈ 6.23 µg/mL) | 12.2 µM (≈ 6.23 µg/mL) | 12.2 µM (≈ 6.23 µg/mL) | > 97.9 µM | > 97.9 µM | > 97.9 µM | > 97.9 µM | > 97.9 µM | > 97.9 µM | > 97.9 µM | Non-toxic | – | – | –
2 | CCOC(=O)c1csc(/N=C/c2cc(/C=C/C(=O)c3cccs3)cc(C(C)C)c2O)n1 | > 110 µM | > 110 µM | 27.5 µM (≈ 12.5 µg/mL) | 27.5 µM (≈ 12.5 µg/mL) | 27.5 µM (≈ 12.5 µg/mL) | 13.7 µM (≈ 6.23 µg/mL) | > 110 µM | > 110 µM | > 110 µM | > 110 µM | > 110 µM | > 110 µM | > 110 µM | Non-toxic | – | – | –
3 | CCCc1cc(/C=C/C(=O)c2ccco2)cc(/C=N/c2nc(C(=O)OCC)cs2)c1O | > 102 µM | > 102 µM | 51.2 µM (≈ 22.5 µg/mL) | 51.2 µM (≈ 22.5 µg/mL) | 51.2 µM (≈ 22.5 µg/mL) | 51.2 µM (≈ 22.5 µg/mL) | > 102 µM | > 102 µM | > 102 µM | > 102 µM | > 102 µM | > 102 µM | > 102 µM | Non-toxic | – | – | –
4 | CCOC(=O)c1csc(/N=C/c2cc(/C=C/C(=O)c3ccc(C)cc3)cc(C(C)(C)C)c2O)n1 | > 105 µM | > 105 µM | 6.5 µM (≈ 3.1 µg/mL) | 13.1 µM (≈ 6.24 µg/mL) | 6.5 µM (≈ 3.1 µg/mL) | 3.3 µM (≈ 1.57 µg/mL) | > 105 µM | > 105 µM | > 105 µM | > 105 µM | > 105 µM | > 105 µM | > 105 µM | Non-toxic | Non-toxic | Non-toxic | –
5 | C[C@H]1COc2c(N3CCN(C)CC3)c(F)cc3c(=O)c(C(=O)O)cn1c23 | – | – | – | – | – | – | – | – | – | – | – | – | – | – | – | – | Active
6 | CCOC(=O)c1csc(/N=C/c2cc(/C=C/C(=O)c3ccco3)cc(C(C)(C)C)c2O)n1 | > 110 µM | > 110 µM | 13.8 µM (≈ 6.24 µg/mL) | 13.8 µM (≈ 6.24 µg/mL) | 13.8 µM (≈ 6.24 µg/mL) | 13.8 µM (≈ 6.24 µg/mL) | > 110 µM | > 110 µM | > 110 µM | > 110 µM | > 110 µM | > 110 µM | > 110 µM | Non-toxic | – | – | –
7 | CCOC(=O)c1csc(/N=C/c2cc(/C=C/C(=O)c3ccc(C)cc3)cc(C(C)C)c2O)n1 | > 108 µM | > 108 µM | 27 µM (≈ 12.5 µg/mL) | 13.5 µM (≈ 6.24 µg/mL) | 13.5 µM (≈ 6.24 µg/mL) | 13.5 µM (≈ 6.24 µg/mL) | > 108 µM | > 108 µM | > 108 µM | > 108 µM | > 108 µM | > 108 µM | > 108 µM | Non-toxic | – | – | –
8 | OC(Cn1cncn1)(Cn1cncn1)c1ccc(F)cc1F [FLUCONAZOLE] | > 34.5 µM | > 34.5 µM | > 34.5 µM | > 34.5 µM | > 34.5 µM | > 34.5 µM | > 34.5 µM | 0.7 µM (≈ 0.214 µg/mL) | 1.4 µM (≈ 0.429 µg/mL) | 1.4 µM (≈ 0.429 µg/mL) | 22.1 µM (≈ 6.77 µg/mL) | 22.1 µM (≈ 6.77 µg/mL) | 1.4 µM (≈ 0.429 µg/mL) | – | – | – | –
9 | CCOC(=O)c1csc(/N=C/c2cc(/C=C/C(=O)c3ccc(OC)cc3)cc(C(C)C)c2O)n1 | > 104 µM | > 104 µM | 26.1 µM (≈ 12.5 µg/mL) | 26.1 µM (≈ 12.5 µg/mL) | 26.1 µM (≈ 12.5 µg/mL) | 26.1 µM (≈ 12.5 µg/mL) | > 104 µM | > 104 µM | > 104 µM | > 104 µM | > 104 µM | > 104 µM | > 104 µM | Non-toxic | – | – | –
